Measurements from different studies.
Lines come from different studies, so protocols differ.
Genome polyprotein protease: Genome polyprotein, protease (ZIKV, UniProt A0A024B7W1)
CTSB: Cathepsin B (CTSB, Homo sapiens, UniProt P07858)
DPP9: Dipeptidyl peptidase 9 (DPP9, Homo sapiens, UniProt Q86TI2)
MAPKAPK3: MAP kinase-activated protein kinase 3 (MAPKAPK3, Homo sapiens, UniProt Q16644)
Adra1a: Alpha-1A adrenergic receptor (Adra1a, Rattus norvegicus, UniProt P43140)
CCR2: C-C chemokine receptor type 2 (CCR2, Homo sapiens, UniProt P41597)

SMILES | target | effect on | mode | method | concentration | pH | inhibition
O=c1c(O)c(-c2ccc(O)c(O)c2)oc2cc(O)cc(O)c12 | Genome polyprotein protease | enzyme activity | inhibitor | – | 200 µM | pH 8.5 | 100%
Cn1c(=O)c2c(ncn2C)n(C)c1=O | Genome polyprotein protease | enzyme activity | inhibitor | FRET | 100 µM | pH 7 | 6%
C[C@H](C(=O)N[C@H]1COc2ccccc2[C@@H]1S(C)(=O)=O)c1ccc(F)cc1 | Voltage-dependent N-type calcium channel subunit alpha-1B (Cacna1b, Rattus norvegicus, UniProt Q02294) | cell-free assay | – | – | 10 µM | – | 11%
N=C(N)c1ccc2cc(OC(=O)c3ccc(N=C(N)N)cc3)ccc2c1 | CTSB | enzyme activity | inhibitor | – | 10 µM | – | 48%
C#Cc1n[nH]c2c(-c3cn([C@@H](C)c4ccccn4)c(=O)[nH]c3=O)cc(F)cc12 | Cyclin-dependent kinase 8, with cyclin C (CDK8, Homo sapiens, UniProt P49336) | enzyme activity | inhibitor | – | 0.1 µM | – | -1.7%
CC(C)C[C@H](NC(=O)[C@H]1O[C@@H]1C(=O)O)C(=O)NCCCCN=C(N)N | CTSB | enzyme activity | inhibitor | – | 5 nM | – | 77%
O=C(O)c1cc(O)c(O)c(O)c1 | Genome polyprotein protease | enzyme activity | inhibitor | FRET | 100 µM | pH 7 | 15%
CN(C)C(=O)COC(=O)Cc1ccc(OC(=O)c2ccc(NC(=N)N)cc2)cc1 | DPP9 | enzyme activity | inhibitor | – | 10 µM | – | 18%
CC(C)C[C@H](NC(=O)[C@H](Cc1ccccc1)NC(=O)c1cnccn1)B(O)O | Suppressor of tumorigenicity 14 protein (ST14, Homo sapiens, UniProt Q9Y5Y6) | cell-free assay | inhibitor | – | 33 µM | – | 51.5%
Cn1cc(-c2cc(F)cc(N3CCn4c(cc5c4CCCC5)C3=O)c2CO)cc(Nc2ccc(N3CCN(C4COC4)CC3)cn2)c1=O | MAPKAPK3 | enzyme activity | inhibitor | – | 0.1 µM | – | 9%
CC(C)N1CCC[C@H]1CNC(=O)c1cn(C2CCCC2)c(=O)c2c1c1ccccc1n2C | Adra1a | ligand displacement | – | radioligand | 10 µM | – | 16%
COc1cc(Nc2ncc(F)c(Nc3ccc4c(n3)NC(=O)C(C)(C)O4)n2)cc(OC)c1OC | Mitogen-activated protein kinase kinase kinase kinase 1 (MAP4K1, Homo sapiens, UniProt Q92918) | binding | – | competition with immobilised ligand | 10 µM | – | 70%
C[C@@H]1O[C@@H](O[C@H]2[C@H](Oc3cc(O)c4c(c3)O[C@H](c3ccc(O)cc3)CC4=O)O[C@H](CO)[C@@H](O)[C@@H]2O)[C@H](O)[C@H](O)[C@H]1O | Genome polyprotein protease | enzyme activity | inhibitor | FRET | 100 µM | pH 7 | 12.5%
CCCCCCCCCCCC(=O)OC[C@@H](COP(=O)(O)OCCNC(=O)c1ccc(Cn2c(=O)[nH]c3c(N)nc(OCCOC)nc32)cc1)OC(=O)CCCCCCCCCCC | Adra1a | ligand displacement | – | radioligand | 10 µM | – | -11%
O=c1c(O)c(-c2cc(O)c(O)c(O)c2)oc2cc(O)cc(O)c12 | Genome polyprotein protease | enzyme activity | inhibitor | FRET | 100 µM | pH 7 | 88%
Cn1cc(-c2cccc(N3CCc4c(sc5c4CC(C)(C)C5)C3=O)c2CO)cc(Nc2ccncn2)c1=O | MAPKAPK3 | enzyme activity | inhibitor | – | 1 µM | – | 4%
Cc1ncc(C)n2nc(/C=C/c3nc(N4CCCC4)cc(N4CCOCC4)n3)nc12 | CCR2 | cell-free assay | – | – | 10 µM | – | 10%
C#Cc1n[nH]c2c(-c3cn([C@@H](C)c4ccccc4)c(=O)[nH]c3=O)cc(F)cc12 | Dual specificity protein kinase CLK3 (CLK3, Homo sapiens, UniProt P49761) | enzyme activity | inhibitor | – | 0.1 µM | – | -0.8%
CCN(CC)CCCC[C@H](NC(=O)[C@H](CC(C)C)NC(=O)[C@H](C)NC(=O)[C@H](Cc1ccccc1)NC(=O)c1ccc(C(C)(C)C)cc1)C(=O)N[C@@H](CO)C(=O)OC | C-X-C chemokine receptor type 2 (CXCR2, Homo sapiens, UniProt P25025) | ligand displacement | – | radioligand | 10 µM | – | -12%
N#Cc1ccc(NCCNCC(=O)N2N=CCC2C#N)nc1 (stereo not drawn) | DPP9 | enzyme activity | inhibitor | – | 0.1 µM | – | 0%
O=c1c(O)c(-c2ccc(O)c(O)c2)oc2cc(O)cc(O)c12 | Genome polyprotein protease | enzyme activity | inhibitor | FRET | 100 µM | pH 7 | 37%
O=C(Nc1cccnn1)N1CCN([C@@H]2CCOc3cc(C(F)(F)F)ccc32)CC1 | CCR2 | cell-free assay | – | – | 20 µM | – | -9%
CCOC(=O)c1ccc(OC(=O)CCCCCNC(=N)N)cc1 | Ubiquitin carboxyl-terminal hydrolase 14 (USP14, Homo sapiens, UniProt P54578) | enzyme activity | inhibitor | – | 10 µM | – | 1%
O=C1N=C(N2CCCCN2)S/C1=C\c1ccc(F)cc1O | 5-hydroxytryptamine receptor 7 (HTR7, Homo sapiens, UniProt P34969) | ligand displacement | – | radioligand | 10 µM | – | < 10%
